A short description of experiment [1]: Her2 expression decrease, cell viability multiplex – SKBR3 breast tumor cells, AlphaScreen, ATP viability, primary screen (AID 461;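 active = Her2 level under about 52% in both replicate screens, with viability over 70% of control, limit read from the data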;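 as to Her2 level: lower value means less Her2 protein in the cells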;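 as to viability: percent of carrier control wells set as 100% viability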). Conditions: SKBR3 Her2 protein level, 18-24 h, measured here: SKBR3 viability, ATP luminescence, at 10 µM.
Experiment [2] has as its target Receptor tyrosine-protein kinase erbB-2 (Homo sapiens) (UniProt P04626). The experiment is described as above. Conditions: 18-24 h, at 10 µM, stronger effect = lower value.
Experiment [3] in a line: reduced viability of SK-BR-3 breast cancer cells – cell-based, 24 h, human, pilot screen (AID 572;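 active = viability at or below 10% of carrier control in both of two separate runs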;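 also: compound exposure lasted between 18 and 24 h rather than exactly 24 h; 100% = carrier-treated control wells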). Conditions: SK-BR-3 viability, CellTiter-Glo luminescence, at 10 µM, stronger effect = lower value. (In general: ATP-based viability assays read luminescence as a measure of living cells.)
Experiment [4] in a line: HUVEC growth inhibition – cell-based, human, primary screen (AID 575;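 active = viability at or below 30% in both replicate assays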;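 also: 100% = median of untreated cell wells with 0.1% DMSO on each plate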). To be noted: HUVEC proliferation, CellTiter-Glo luminescence, 72 h; at 10 µM; stronger effect = lower value. Summed up: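 Material: primary human umbilical vein endothelial cells / Schedule: 72 h exposure, 37 °C, 5% CO2, 30 min RT equilibration / Signal: ATP-based CellTiter-Glo luminescent read / Read-out basis: percent of median DMSO-control luminescence / Control set: 32 DMSO-only cell-control wells (high), 32 MePR drug-control wells (low) per plate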

The nature of experiment [5]: H69AR cell proliferation blockers – human, duplicate replicates, primary screen (AID 580).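 Also: 100% = mean luminescence of untreated wells and 0% = no signal.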 Conditions: H69AR lung tumor cells viability, ATP luminescence, 72 h; at 10 µM; stronger effect = lower value.
Experiment [6] can be described thus: MRP1 drug-resistance reversers in H69AR cells – cell-based, doxorubicin co-treatment, pilot screen (AID 601;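 active = viability loss from added drug above about 55%, and viability with drug at most 40%, in both replicates, limit read from the data, passing the limit was not always enough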). To be noted: CellTiter-Glo, 72 h, at 10 µM; for differential viability (reversal): stronger effect = higher value.
The nature of experiment [7]: yeast transport mutant growth inhibition pilot in 384-well plates, post-Golgi transport modulator project (AID 636; in the data active = inhibition above about 31%). Conditions: absorbance 615 nm, about 18 h, stronger effect = higher value.
Experiment [8] can be described thus: growth suppression of yeast trafficking mutant, preliminary HTS, modulators of trafficking downstream of Golgi apparatus project, 1536-format plate, OD 615 nm (AID 637; in the data active = inhibition above about 30%). Conditions: yeast transport mutant growth, absorbance 615 nm, 18 h; stronger effect = higher value.
The mark [9] stands for this setting: H69AR cells + 2 uM doxorubicin, measured here: viability with 2 uM doxorubicin, stronger effect = lower value.
Where [10] appears, read: H69AR cells, compound alone cytotoxicity.

The source made the active and inactive calls.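 The calls were made as follows, unless noted: active = viability at or under a set limit in both replicates, limit being median viability minus 3 SD (cut at about 48% in these data, passing the limit was not always enough); inconclusive = at or under the limit in just one replicate; inactive = at or above the limit in both replicates.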

Sequence of Receptor tyrosine-protein kinase erbB-2 (Homo sapiens) (P04626 whole entry, looked up): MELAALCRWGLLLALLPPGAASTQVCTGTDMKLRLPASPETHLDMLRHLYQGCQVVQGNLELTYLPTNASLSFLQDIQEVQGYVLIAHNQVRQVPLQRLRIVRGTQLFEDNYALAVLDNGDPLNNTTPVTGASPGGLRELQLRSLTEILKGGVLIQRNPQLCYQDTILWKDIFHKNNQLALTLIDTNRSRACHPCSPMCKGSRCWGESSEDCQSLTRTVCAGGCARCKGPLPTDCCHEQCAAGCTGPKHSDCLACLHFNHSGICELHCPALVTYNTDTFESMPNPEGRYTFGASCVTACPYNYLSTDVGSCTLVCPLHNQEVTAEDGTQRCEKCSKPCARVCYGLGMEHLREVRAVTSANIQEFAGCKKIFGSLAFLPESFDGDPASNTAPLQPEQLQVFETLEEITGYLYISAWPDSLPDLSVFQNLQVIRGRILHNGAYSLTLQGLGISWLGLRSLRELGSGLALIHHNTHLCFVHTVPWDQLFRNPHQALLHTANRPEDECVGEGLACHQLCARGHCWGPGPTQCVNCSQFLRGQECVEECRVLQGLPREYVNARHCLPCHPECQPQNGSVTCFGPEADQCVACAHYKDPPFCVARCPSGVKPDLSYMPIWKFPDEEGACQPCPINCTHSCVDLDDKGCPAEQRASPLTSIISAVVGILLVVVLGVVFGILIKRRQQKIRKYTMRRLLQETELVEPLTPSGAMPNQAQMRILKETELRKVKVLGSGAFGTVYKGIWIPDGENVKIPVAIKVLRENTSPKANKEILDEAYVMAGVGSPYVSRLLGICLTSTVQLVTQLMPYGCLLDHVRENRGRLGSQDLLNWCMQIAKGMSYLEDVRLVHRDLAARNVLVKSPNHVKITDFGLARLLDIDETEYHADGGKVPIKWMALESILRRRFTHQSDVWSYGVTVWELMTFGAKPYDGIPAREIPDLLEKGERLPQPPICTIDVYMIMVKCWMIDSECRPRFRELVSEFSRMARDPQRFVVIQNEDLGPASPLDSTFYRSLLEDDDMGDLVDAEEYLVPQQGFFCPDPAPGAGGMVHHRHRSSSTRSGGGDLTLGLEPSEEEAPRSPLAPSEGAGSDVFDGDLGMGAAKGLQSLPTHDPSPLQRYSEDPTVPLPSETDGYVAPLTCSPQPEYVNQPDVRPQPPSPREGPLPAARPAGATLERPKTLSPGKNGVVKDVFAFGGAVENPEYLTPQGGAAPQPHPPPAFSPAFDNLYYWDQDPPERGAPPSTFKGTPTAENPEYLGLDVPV

In general, viability refers to a read-out of living cells in per cent, often relative to untreated cells. Usually inhibition stands for the change of the read-out against control, counted positive when it falls. On to `CC(C)(C)c1cc(C(=S)N2CCN(CCO)CC2)cc(C(C)(C)C)c1O`, for which the viability is 123% in experiment [1]; 123% (inactive) in experiment [3]; 94.7% (inactive) in experiment [4]; 96.2% (inactive) in experiment [5]; 78.8% in experiment [6] (setting [9]); 96.2% in experiment [6] (setting [10]). Besides, in experiment [2], the Her2 level is 86% (inactive). The differential viability (reversal) in experiment [6] (H69AR cells + 2 uM doxorubicin) is 17.4% (inactive). Besides, the inhibition in experiment [7] was -6.13% (inactive); in experiment [8] it was 2.42% (inactive).

Regarding `COC(=O)c1ccccc1NC(=O)C1CC(=O)N(c2ccccc2)C1` (stereo not given), the viability in experiment [1] was 122%; in experiment [3] it was 122% (inactive); in experiment [4], 114% (inactive); in experiment [5] it was 102% (inactive); in experiment [6] (setting [9]) it was 80.9%; in experiment [6] (setting [10]) it was 102%. The Her2 level in experiment [2] was 96% (inactive). Besides, the differential viability (reversal) in experiment [6] (H69AR cells + 2 uM doxorubicin) was 20.8% (inactive). For the same molecule, the figures for the inhibition in experiment [7] and in experiment [8] were -6.27% (inactive) and 6.77% (inactive), respectively.

`CCn1c(=S)ccc2ccc(OC)cc21`: the viability is 88.5% in experiment [1]; 88.5% (inactive) in experiment [3]; 98.7% (inactive) in experiment [4]; 101% (inactive) in experiment [5]; 87.6% in experiment [6] (setting [9]); 101% in experiment [6] (setting [10]). In addition, the Her2 level in experiment [2] was 114% (inactive). For the same molecule, the differential viability (reversal) in experiment [6] (H69AR cells + 2 uM doxorubicin) was 13.2% (inactive). In addition, the inhibition in experiment [7] is -5.14% (inactive); in experiment [8], -7.46% (inactive).

As for `CCOc1ccc(-c2nnc(N)s2)cc1`, the viability in experiment [1] is 95%; in experiment [3], 95% (inactive); in experiment [4], 96.3% (inactive); in experiment [5], 118% (inactive); in experiment [6] (setting [9]), 92.3%; in experiment [6] (setting [10]), 118%. Besides, the Her2 level in experiment [2] is 90.5% (inactive). Moreover, the differential viability (reversal) in experiment [6] (H69AR cells + 2 uM doxorubicin) was 25.6% (inactive). For the same molecule, the inhibition in experiment [7] is 0.67% (inactive); in experiment [8] it was -1.29% (inactive).

In the case of `CN(CC(=O)N1CCN(c2ccc(F)cc2)CC1)S(=O)(=O)c1ccc(F)cc1`, the viability is 97% in experiment [1]; 97% (inactive) in experiment [3]; 88.4% (inactive) in experiment [4]; 86.6% (inactive) in experiment [5]; 94.5% in experiment [6] (setting [9]); 86.6% in experiment [6] (setting [10]). The Her2 level in experiment [2] was 95.5% (inactive). Also, in experiment [6] (H69AR cells + 2 uM doxorubicin), the differential viability (reversal) is -7.95% (inactive). Moreover, the inhibition in experiment [7] was -6.18% (inactive); in experiment [8] it was 5.25% (inactive).

Turning to `Cc1cccc(N2C(=O)CC(Sc3nc(C)c4c(n3)CCCC4)C2=O)c1` (stereo not given), the viability in experiment [1] is 80.5%; in experiment [3] it was 80.5% (inactive); in experiment [4] it was 102% (inactive); in experiment [5], 90.3% (inactive); in experiment [6] (setting [9]), 90.3%; in experiment [6] (setting [10]), 90.3%. The Her2 level in experiment [2] is 128% (inactive). Further, the differential viability (reversal) in experiment [6] (H69AR cells + 2 uM doxorubicin) is -0.055% (inactive). Also, the inhibition was -0.27% (inactive) in experiment [7] and 27.5% (inactive) in experiment [8].

Consider `CCCCCCNC(=O)Cc1c(O)c2ccccc2[nH]c1=O`, for which the viability in experiment [1] was 105%; in experiment [3], 105% (inactive); in experiment [4], 114% (inactive); in experiment [5], 94.9% (inactive); in experiment [6] (setting [9]), 80.2%; in experiment [6] (setting [10]), 94.9%. The Her2 level in experiment [2] is 90.5% (inactive). For the same molecule, the differential viability (reversal) in experiment [6] (H69AR cells + 2 uM doxorubicin) was 14.7% (inactive). Further, the inhibition was -5.27% (inactive) in experiment [7] and 7.67% (inactive) in experiment [8].

For `CCNC(=O)Cn1cnc2c1c(=O)n(C)c(=O)n2C`, the viability is 108% in experiment [1]; 108% (inactive) in experiment [3]; 112% (inactive) in experiment [4]; 96.2% (inactive) in experiment [5]; 98.2% in experiment [6] (setting [9]); 96.2% in experiment [6] (setting [10]). For the same molecule, the Her2 level in experiment [2] was 108% (inactive). For the same molecule, in experiment [6] (H69AR cells + 2 uM doxorubicin), the differential viability (reversal) is -1.97% (inactive). The inhibition was -4.74% (inactive) in experiment [7] and 5.25% (inactive) in experiment [8].

Take `Cn1c(CCNC(=O)c2ccco2)nc2cc(NC(=O)C3CCCCC3)ccc21`: the viability in experiment [1] was 101%; in experiment [3], 101% (inactive); in experiment [4], 78.3% (inactive); in experiment [5], 84.5% (inactive); in experiment [6] (setting [9]), 82.5%; in experiment [6] (setting [10]) it was 84.5%. For the same molecule, in experiment [2], the Her2 level was 114% (inactive). Moreover, the differential viability (reversal) in experiment [6] (H69AR cells + 2 uM doxorubicin) is 2.02% (inactive). The values for the inhibition in experiment [7] and in experiment [8] were -8.49% (inactive) and -1.59% (inactive), respectively.

On to `COc1ccccc1-c1noc(-c2cccnc2)n1`, for which the viability in experiment [1] was 94%; in experiment [3] it was 94% (inactive); in experiment [4], 117% (inactive); in experiment [5], 92.3% (inactive); in experiment [6] (setting [9]), 91.4%; in experiment [6] (setting [10]) it was 92.3%. In experiment [2], the Her2 level was 102% (inactive). The differential viability (reversal) in experiment [6] (H69AR cells + 2 uM doxorubicin) is 0.91% (inactive). Besides, the inhibition in experiment [7] was -2.89% (inactive); in experiment [8], -0.66% (inactive).

On to `CCN1CCN(C(c2ccc(F)cc2)c2nnnn2Cc2cccs2)CC1` (stereo not given), for which the viability in experiment [1] is 83%; in experiment [3], 83% (inactive); in experiment [4], 89.4% (inactive); in experiment [5], 94.9% (inactive); in experiment [6] (setting [9]), 86.4%; in experiment [6] (setting [10]), 94.9%. The Her2 level in experiment [2] is 105% (inactive). For the same molecule, in experiment [6] (H69AR cells + 2 uM doxorubicin), the differential viability (reversal) was 8.46% (inactive). The values for the inhibition in experiment [7] and in experiment [8] were -1.15% (inactive) and -0.17% (inactive), respectively.

In the case of `Cc1ncc(CSc2nc3ccccc3[nH]2)c(N)n1`, the viability in experiment [1] was 104%; in experiment [3] it was 104% (inactive); in experiment [4], 115% (inactive); in experiment [5], 104% (inactive); in experiment [6] (setting [9]), 87.5%; in experiment [6] (setting [10]) it was 104%. In addition, the Her2 level in experiment [2] was 92.5% (inactive). In experiment [6] (H69AR cells + 2 uM doxorubicin), the differential viability (reversal) is 16.8% (inactive). Further, the inhibition in experiment [7] was -2.03% (inactive); in experiment [8] it was 1.43% (inactive).

For `CC(Oc1ccc(Cl)cc1Cl)C(=O)Nc1ncccn1` (stereo not given), the viability in experiment [1] is 93.5%; in experiment [3], 93.5% (inactive); in experiment [4], 99.6% (inactive); in experiment [5], 97.2% (inactive); in experiment [6] (setting [9]), 87.7%; in experiment [6] (setting [10]), 97.2%. Besides, in experiment [2], the Her2 level is 108% (inactive). Also, the differential viability (reversal) in experiment [6] (H69AR cells + 2 uM doxorubicin) is 9.42% (inactive). Further, the inhibition in experiment [7] is -1.17% (inactive); in experiment [8], -11% (inactive).

For the molecule `Cc1cc2c(cc(C(=O)NCc3cccnc3)n2Cc2ccc(Cl)cc2)o1`, the viability was 92% in experiment [1]; 92% (inactive) in experiment [3]; 103% (inactive) in experiment [4]; 98.2% (inactive) in experiment [5]; 98.5% in experiment [6] (setting [9]); 98.2% in experiment [6] (setting [10]). The Her2 level in experiment [2] is 68.5% (inactive). Further, in experiment [6] (H69AR cells + 2 uM doxorubicin), the differential viability (reversal) was -0.245% (inactive). The results for the inhibition in experiment [7] and in experiment [8] were -1.45% (inactive) and -3.33% (inactive), respectively.
